Measurements published in ChEMBL document CHEMBL1250529, “Retinobenzaldehydes as proper-trafficking inducers of folding-defective P23H rhodopsin mutant responsible for retinitis pigmentosa” (Bioorg Med Chem, 2010).
Active and inactive are the calls of the source. No cut-off for these calls is given here.

Assays:
[1] = Cytotoxicity against HEK293 cells by WST-1 assay; format: cell-based; conditions: human
Summary of the method: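 HEK293 cells, poly-Lys-coated wells (1 × 10^4 cells/well), grown 16–20 h, then exposed to compounds in DMEM/5% FBS (0.1% DMSO final) for 20–22 h. WST-1 added, 2 h, A405 read. Viability = treated/vehicle absorbance after background (no-cell wells) subtraction; CC50 derived from dose curves.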

[2] = system: Rhodopsin (Homo sapiens), P08100 [P23H]; test: Induction of subcellular localization of HA-tagged human rhodopsin P23H mutant on HEK293 cell surface by immunofluorescence microscopy; format: cell-based
HEK293 = test: Upregulation of HA-tagged rhodopsin P23H expression in HEK293 cell surface by ELISA; format: functional, cell-based; conditions: Homo sapiens
Summary of the method: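 HEK293 in poly-lysine-coated wells transfected with HA-tagged human P23H rhodopsin; 2–3 h later compounds in DMEM/5% FBS (0.1% DMSO final) for 20 h. Non-permeabilized cells fixed, blocked, HRP-anti-HA 1.5 h rt, chemiluminescent readout. Background-subtracted signal expressed relative to untreated cells (=1.0); ≥2 independent experiments (n >4).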

SMILES | CC50 [1] | Activity [2] | Activity (HEK293)
CC1(C)CCC(C)(C)c2cc(C(=O)NCc3ccc(C=O)cc3)ccc21 | 49 µM | – | –
O=Cc1ccc(COC(=O)c2cc(C(F)(F)F)cc(C(F)(F)F)c2)cc1 | > 100 µM | – | –
NC(=O)c1ccc(COC(=O)c2cc(C(F)(F)F)cc(C(F)(F)F)c2)cc1 | > 100 µM | – | –
CC(C)(C)c1ccc(C(=O)OCc2ccc(C=O)cc2)cc1 | 63 µM | – | –
CC(C)(C)c1cccc(C(=O)OCc2ccc(C=O)cc2)c1 | 73 µM | – | –
O=C(O)c1ccc(COC(=O)c2cc(C(F)(F)F)cc(C(F)(F)F)c2)cc1 | > 100 µM | – | –
CC(C)(C)c1cc(C(=O)OCc2ccc(C=O)cc2)cc(C(C)(C)C)c1 | 34 µM | – | –
O=C(OCc1ccc(B(O)O)cc1)c1cc(C(F)(F)F)cc(C(F)(F)F)c1 | 49 µM | – | –
CC1(C)CCC(C)(C)c2cc(C(=O)OCc3ccc(C=O)cc3)ccc21 | 48 µM | – | –
CC1=C(/C=C/C(C)=C\C=C\C(C)=C\C=O)C(C)(C)CCC1 [ISO RHODOPSIN] | 28 µM | Active | Dose-dependent effect
O=Cc1ccc(COC(=O)c2ccc3c(c2)CCCC3)cc1 | > 100 µM | – | –
CC1=C(/C=C/C(C)=C/C=C\C(C)=C\C=O)C(C)(C)CCC1 [RHODOPSIN] | 23 µM | Active | Dose-dependent effect
